Rows were chosen to be rich in hits. Some 2.1% of all compounds tested hit in one or more screens of this group.
VIM-2 inh = inhibitors of Pseudomonas aeruginosa VIM-2 metallo-beta-lactamase; purified VIM-2, nitrocefin hydrolysis, epi-absorbance fluorescence; inhibition, % at 5.6 µM; 290,000 compounds, 0.89% hits; AID 1527;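 active = inhibition above the mean of all tested compounds plus 3 SD, cutoff set per screening run, cut at about 7.5% in these data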;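 note: red hydrolysis product quenches plate fluorescence so inhibitors raise well fluorescence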
TRPN1 ag = zebrafish TRPN1 (NompC) channel agonism | HEK293 zebrafish TRPN1-YFP, Fluo-8 calcium fluorescence; 100% = response to 87 µM carbachol | activation, % at 3 µM | 220,000 compounds, 0.18% hits;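 active = activation above its plate's cutoff, the mean activation of test wells on that plate plus 3 SD, cut at about 19% in these data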
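System: zebrafish TRPN1-YFP in HEK293 cells / Dosing: 3 µM single point / Timing: dye loading 1 h at 37 °C, then 30 min room temperature / Signal: Fluo-8 calcium fluorescence, excitation 470-495 nm, emission 515-575 nm / Read-out basis: percent activation from peak over basal fluorescence ratio, control-normalized / Control set: high carbachol 87 µM, low DMSO alone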
IMP-1 inh-1 = inhibitors of Pseudomonas aeruginosa IMP-1 metallo-beta-lactamase; purified IMP-1, nitrocefin hydrolysis, epi-absorbance fluorescence; 290,000 compounds, 0.45% hits; inhibition, % at 5.6 µM;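 active = inhibition above the mean plus 3 SD of all compounds in the same screening run, cut at about 4.5% in these data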
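system = purified recombinant IMP-1 beta-lactamase | amount = 0.2 nM IMP-1, as dispensed | medium = HEPES buffer pH 7.1 with ZnSO4 and Brij 35 | times = 25 °C, 15 min preincubation, 25 min reaction | detection = plate fluorescence quenching by hydrolysis product, ex 480/em 530 nm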
CRFR2-BP antag = CRF-BP/CRF-R2 complex antagonism; 350,000 compounds, 0.59% hits; inhibition, % at 11.8 µM; HEK293 CRF-R2/CRF-BP, CRF-induced calcium fluorescence;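 active = inhibition of the ligand-induced calcium signal above about 50% at the single tested concentration, limit read from the data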
TRPML3 agonist = human mucolipin-3 channel agonism. activation, % at 3 µM. 220,000 compounds, 0.29% hits. Q8TDD5. HEK293 TRPML3-YFP, Fluo-8 calcium fluorescence; 100% = the carbachol control signal;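 active = activation above its plate's cutoff, the mean activation of the plate's test wells plus 3 SD, cut at about 12% in these data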
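system = HEK293 cells stably carrying human TRPML3-YFP | doses = one concentration, 3 µM nominal, 0.3% DMSO | timing = dye loading 1 h 37 °C then 30 min ambient, 125 s read | detection = Fluo-8 calcium dye fluorescence, ex 470-495, em 515-575 nm | benchmarks = high control carbachol 87 µM, low control DMSO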
CRFR2-BP ag = agonists of human CRF-binding protein/CRF-R2 receptor complex | HEK293 CRF-R2/CRF-BP, calcium dye fluorescence (FLIPR); percent of saturating CRF peptide response | activation, % at 13.2 µM | 350,000 compounds, 0.46% hits | AID 588473;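 active = activation of at least 50%, plus an integration ratio under a set limit after plate pattern correction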
IMP-1 inh-2 = IMP-1 inhibition, counter-screen for VIM-2 inhibitors; shares compounds with VIM-2 inh; inhibition, % at 5.6 µM; 1,300 tested, under 10 active; purified IMP-1, nitrocefin hydrolysis, epi-absorbance fluorescence; call rule not given here
VIM-2 FRET inh = VIM-2 FRET inhibition, artifact counter-screen | purified VIM-2, CCF2 FRET substrate hydrolysis | shares compounds with VIM-2 inh | AID 1857 | inhibition, % at 5.6 µM | 1,300 compounds, 23% hits;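 active = inhibition above the mean of all tested compounds plus 3 SD, cut at about 19% in these data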
TEM-1 counter = TEM-1 inhibition, counter-screen for VIM-2 inhibitors | inhibition, % at 5.6 µM | Purified TEM-1, nitrocefin hydrolysis, epi-absorbance fluorescence | 1,300 compounds, 3% hits | shares compounds with VIM-2 inh | AID 1866;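 active = inhibition above that campaign's mean inhibition plus 3 SD, cut at about 0.46% in these data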
Target sequence (P62593 whole entry, looked up): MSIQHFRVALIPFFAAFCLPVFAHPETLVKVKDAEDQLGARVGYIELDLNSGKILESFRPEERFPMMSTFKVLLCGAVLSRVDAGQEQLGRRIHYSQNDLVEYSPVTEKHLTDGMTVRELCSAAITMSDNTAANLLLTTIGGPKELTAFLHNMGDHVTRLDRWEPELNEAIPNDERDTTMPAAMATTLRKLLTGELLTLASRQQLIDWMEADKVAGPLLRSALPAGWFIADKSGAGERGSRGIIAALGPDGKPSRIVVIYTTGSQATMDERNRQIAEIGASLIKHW
VIM-2 confirm 2 = confirmation of P. aeruginosa VIM-2 metallo-beta-lactamase inhibitors. shares compounds with VIM-2 inh. purified VIM-2, nitrocefin hydrolysis, epi-absorbance. inhibition, % at 5.6 µM. 1,300 compounds, 96% hits;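 active = inhibition of the VIM-2 beta-lactamase enzyme above about 11% from the earlier first-round screen, limit read from the data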
A number is an active result; . = inactive; / = no result shown.

SMILES | VIM-2 inh | TRPN1 ag | IMP-1 inh-1 | CRFR2-BP antag | TRPML3 agonist | CRFR2-BP ag | IMP-1 inh-2 | VIM-2 FRET inh | TEM-1 counter | VIM-2 confirm 2
O=C(CCc1nnc(CCC2CCCCC2)o1)NCCc1cccnc1 | . | . | . | . | . | . | / | / | / | /
CSc1nc(C)c(C(=O)Nc2ccccc2)c(-c2ccco2)c1C#N | . | . | . | . | . | . | / | / | / | /
O=C(Nc1ccc2c(c1)C(=O)NC2=O)c1ccc(S(=O)(=O)N2CCCC2)cc1 | . | . | . | . | . | . | / | / | / | /
Cc1ccc(C)n1CCN1CCN(C(=O)CSc2nc3ccccc3nc2N2CCOCC2)CC1 | 16.0 | . | . | . | . | . | . | . | . | 14.6
CC(NC(=O)Nc1ccc(Cl)cc1)c1ccc2c(c1)OCO2 (stereo not drawn) | . | / | . | . | / | . | / | / | / | /
O=C(NCc1cccnc1)c1cccc(S(=O)(=O)Nc2cccc(Cl)c2)c1 | / | / | / | . | / | . | / | / | / | /
Cn1c(=O)c2sccc2n2c(CCCC(=O)N3CCN(c4ccccn4)CC3)nnc12 | 13 | / | . | . | / | . | . | . | . | 20
COc1ccc(S(=O)(=O)n2nc(OC(=O)c3cccs3)cc2NC(=O)c2cccs2)cc1 | 74 | . | . | . | . | . | . | 37 | 5.7 | 16
COc1ccc(CC(=O)NC(C)c2ccc3ccccc3c2)cc1 (stereo not drawn) | . | / | . | . | / | . | / | / | / | /
CCCCN(CC)CCNC(=S)Nc1ccc2nc(N3CCN(C)CC3)cc(C)c2c1 | . | / | . | . | / | . | / | / | / | /
CCC(C)NC(=O)c1cc2c(=O)n3cccc(C)c3nc2s1 (stereo not drawn) | 20.2 | / | . | . | / | . | . | . | . | 26.7
CC(Oc1cc2oc(=O)c3c(c2cc1Cl)CCCC3)C(=O)NCCN1CCOCC1 (stereo not drawn) | 13 | / | . | . | / | . | . | . | . | 15
Cc1nc2ncccn2c1-c1csc(Nc2ccc(S(N)(=O)=O)cc2)n1 | 17 | / | . | . | / | . | . | . | . | 28
CN1C(=CC=C2C=C(I)C(=O)C(I)=C2)C(C)(C)c2ccccc21 | . | . | . | . | . | . | / | / | / | /
CCOc1ccc(NC(=O)COC(=O)CCC(=O)c2cccs2)cc1 | / | / | / | . | / | . | / | / | / | /
COc1ccc(CN(C)C(=O)/C=C/c2ccc(S(=O)(=O)N3CCCCCC3)cc2)cc1 | / | / | / | . | / | . | / | / | / | /
CN(C)CCNC(=O)c1ccc(-c2nn(C)c(=O)c3ccccc23)cc1 | 32 | . | . | . | . | . | . | . | . | 50
CCOc1ccc(/C=C/C(=O)Nc2ccc(OC)cc2[N+](=O)[O-])cc1 | . | . | . | . | . | . | / | / | / | /
Cc1cc(=O)oc2c(C)c(OC(C)C(=O)NCCCn3ccnc3)ccc12 (stereo not drawn) | 15.5 | / | . | . | / | . | . | . | . | 31.0
CCOC(=O)c1c(S(=O)(=O)NCCCc2ccco2)c(C)n(C)c1C | . | / | . | . | / | . | / | / | / | /
COc1cccc(-c2cc(C(=O)NC3CCCC3)c3ccccc3n2)c1 | / | / | / | . | / | . | / | / | / | /
Cc1ccc2nc3c(c(Nc4ccc5c(c4)OCCO5)c2c1)CCC3 | 16 | . | . | . | . | . | . | . | . | 30
COc1ccc(CCNc2nc3ccccc3n3cnnc23)cc1OC | . | . | . | . | . | . | / | / | / | /
COc1ccc(/C=C2\SC(=Nc3ccccc3)NC2=O)cc1 | . | / | . | / | / | / | / | / | / | /
C=CCN(CC=C)C(=O)C1CCN(S(=O)(=O)c2ccc(N3CCCC3=O)cc2)CC1 | . | / | . | . | / | . | / | / | / | /
SMILES | VIM-2 inh | TRPN1 ag | IMP-1 inh-1 | CRFR2-BP antag | TRPML3 agonist | CRFR2-BP ag | IMP-1 inh-2 | VIM-2 FRET inh | TEM-1 counter | VIM-2 confirm 2
CCOC(=O)c1cnc2c(Cl)cccc2c1NCCCN1CCOCC1 | 19.6 | / | . | . | / | . | . | . | . | 28.1
Cn1nc(-c2ccc(C(=O)N3CCN(CCO)CC3)cc2)c2ccccc2c1=O | 65 | . | . | . | . | . | . | . | . | 69
CCOCCn1c(SCc2ccccc2)nc2c1c(=O)[nH]c(=O)n2C | / | / | / | . | / | . | / | / | / | /
Cc1nnc2c(N3CCN(C(=O)c4ccco4)CC3)nc3ccccc3n12 | 13 | / | . | . | / | . | . | . | . | 19
CCc1n[nH]c(=S)n1/N=C/C(C)=C\c1ccccc1 | 57 | / | . | . | / | . | . | 83 | . | 70
O=C(COc1ccc2c(c1)oc(=O)c1ccccc12)NCCCN1CCOCC1 | 20 | / | . | . | / | . | . | . | . | 33
Cc1c(CC(=O)N2CCC(C(N)=O)CC2)c(=O)oc2cc3c(cc12)CCC1(CCCCC1)O3 | . | / | . | . | / | . | / | / | / | /
NC(=O)c1csc(CCNC(=O)c2ccccc2)n1 | / | / | / | . | / | . | / | / | / | /
O=C(NCc1ccc2[nH]c3c(c2c1)CCCC3)c1ccc(S(=O)(=O)N2CCOCC2)cc1 | 14 | . | . | . | . | . | . | 28 | . | 23
CCOc1ccc(Nc2cc(Nc3ccccc3OCC)nc(C=C(C#N)C#N)n2)cc1 | . | . | . | . | . | . | / | / | / | /
CN1CCCC1CCNc1ccc2c(=O)c3ccccc3oc2c1 (stereo not drawn) | 17 | / | . | . | / | . | . | . | . | 27
COc1cccc(/C=C2\SC(=S)N(C(C(=O)O)c3ccccc3)C2=O)c1OC (stereo not drawn) | 32 | . | . | . | . | . | . | 26 | . | 18
CCCCCNc1nc2sc3c(c2c(=O)n1-c1cccc(Cl)c1)CCN(C)C3 | . | . | . | . | . | . | / | / | / | /
COc1cc2c(cc1OC)C(c1ccc(-c3ccc(Cl)cc3Cl)o1)=NCC2 | . | . | . | . | . | . | / | / | / | /
CC(C)c1cc(N=NC(N)=O)cc(C(C)C)c1O | . | . | . | . | . | . | / | / | / | /
CCN1C(=O)/C(=C2\SC(N3CCOCC3)=NC2=O)c2ccccc21 | 15 | / | . | . | / | . | . | . | . | 24
COc1cc2nc(NCCCN3CCN(C)CC3)n3nc(-c4ccccc4)nc3c2cc1OC | 27.6 | . | . | . | . | . | . | . | . | 47.7
CCN(CC)S(=O)(=O)c1ccc(C(=O)NCc2ccc3[nH]c4c(c3c2)CCCC4)cc1 | 14 | . | . | . | . | . | . | 28 | . | 20
CCN(CC)C(=O)CN1C(=O)/C(=C/c2ccccc2)SC1=S | . | . | . | . | . | . | / | / | / | /
COc1cc2c(cc1OC)C(c1ccc(-c3ccccc3Cl)o1)=NCC2 | 19 | . | . | . | . | . | . | . | . | 28
Cc1cc(C)n2nc(/C(C#N)=C/c3ccccn3)c(C#N)c2n1 | 45 | . | . | . | . | . | . | . | . | 7.7
